Measured values reported in ChEMBL document CHEMBL5030534, “Discovery of Novel Anti-Breast-Cancer Inhibitors by Synergistically Antagonizing Microtubule Polymerization and Aryl Hydrocarbon Receptor Expression” (J Med Chem, 2021).
The source made the active and inactive calls. The calls are words filed in the database; no cut-off is given here.

Experiments:
MCF7 [1] = experiment: Antitumor activity against human MCF7 cells xenografted in BALB/c nude mouse assessed as decrease in tumor weight at 1 mg/kg, iv administered every 2 days for 21 days and measured every 2 days; format: functional; design: scale not given: the % may be the effect or the level left; settings: time 21 day
How it was run: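 MCF-7 cells (6 × 10⁶) injected subcutaneously into right flank of BALB/c nude mice; after 7 days animals randomized, eight per group. Dosing iv every 2 days for 21 days, vehicle 10% DMSO/5% Tween 80/85% saline. Tumor size and body weight recorded every 2 days; tumors excised and weighed at sacrifice.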

MCF7 [2] = experiment: Induction of apoptosis in human MCF7 cells assessed as late apoptotic cells at 2 nM measured after 24 hrs in presence of DMBA by Annexin V-FITC and PI staining based flow cytometry assay (reference value: 1.5%); format: functional
MCF7 [3] = experiment: Induction of ROS generation in human MCF7 cells measured after 24 hrs by DCFH-DA staining based flow cytometric analysis; format: functional, cell-based; settings: dose 0.5-2 nM
How it was run: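 MCF-7 seeded 4 × 10⁵ per well for 24 h, then DMSO or 0.5, 1, 2 nM for 24 h. Loaded with DCFH-DA for 30 min in the dark, resuspended in serum-free medium, DCF fluorescence measured by flow cytometry. For scavenger condition, 2.5 mM N-acetyl-L-cysteine pretreatment, then 2 nM for 24 h. Three runs.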

MCF7 [4] = experiment: Antitumor activity against human MCF7 cells xenografted in BALB/c nude mouse assessed as increase in apoptotic cells at 1 mg/kg, iv administered every 2 days for 21 days by TUNEL staining based assay; format: functional, organism-based; settings: time 21.0 day
How it was run: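 Same subcutaneous MCF-7 nude-mouse xenografts dosed iv every 2 days for 21 days. Tumors then fixed, paraffin-embedded and sectioned. Apoptotic cells detected by TUNEL fluorescent staining with DNA counterstain; microvessel density measured by anti-CD31 immunohistochemistry.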

MCF7 [5] = experiment: Induction of apoptosis in human MCF7 cells assessed as late apoptotic cells at 2 nM measured after 24 hrs by Annexin V-FITC and PI staining based flow cytometry assay (reference value: 2.06%); format: functional

`Cc1nc(N(C)c2ccc3c(c2)cc(C)n3C)c2ccccc2n1` was tested, and the Activity (MCF7 [1]) was 81.1%, the Activity (MCF7 [2]) was 22% and the Activity (MCF7 [3]) was “Dose-Dependent Effect”. The Activity (MCF7 [4]) was “Active” and the Activity (MCF7 [5]) was 45.1%.
